Results: ChEMBL document CHEMBL1649574, “Prevalence and characterization of heterogeneous vancomycin-intermediate Staphylococcus aureus isolates from 14 cities in China” (2009)
In brackets after ≈: the same amount, converted by molar mass.

Key:
Staphylococcus aureus [1] = assay: Antimicrobial activity against SCCmec type III vancomycin-intermediate Staphylococcus aureus isolate 13b16 by broth microdilution method
Staphylococcus aureus [2] = assay: Antimicrobial activity against vancomycin-susceptible Staphylococcus aureus assessed as growth inhibition at 16 times MIC; assay type: functional; design: scale not given: the % may be the effect or the level left
Staphylococcus aureus [3] = assay: Antimicrobial activity against SCCmec type IV vancomycin-intermediate Staphylococcus aureus isolate 06b41 by broth microdilution method; assay type: functional
Outline: (§1)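 Daptomycin MICs on the blood MRSA isolates were done by broth microdilution. The broth was supplemented with calcium chloride to a final calcium of 50 mg/liter, confirmed by biochemical analysis. Isolates were grouped by PAP-AUC ratio relative to Mu3 (VSSA <0.9; hVISA 0.9 to 1.3; VISA ≥1.3).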

Staphylococcus aureus [4] = assay: Antimicrobial activity against SCCmec type III vancomycin-intermediate Staphylococcus aureus isolate b6k7974 by broth microdilution method; assay type: functional; outline: as §1
Staphylococcus aureus [5] = assay: Antimicrobial activity against heterogeneous vancomycin-susceptible Staphylococcus aureus assessed as intermediate isolates by broth microdilution method; assay type: functional
Outline: (§2)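 Daptomycin MICs by broth microdilution in BBL broth with calcium chloride added to a final calcium of 50 mg/liter, checked by biochemical analysis. Tested on the 200 MRSA blood isolates, grouped as hVISA/VISA or VSSA by PAP-AUC ratio relative to Mu3.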

Staphylococcus aureus [6] = assay: Antimicrobial activity against SCCmec type III vancomycin-intermediate Staphylococcus aureus isolate gz06051 by broth microdilution method
Staphylococcus aureus [7] = assay: Antimicrobial activity against heterogeneous vancomycin-intermediate Staphylococcus aureus by broth microdilution method; assay type: functional; outline: as §1
Staphylococcus aureus [8] = assay: Antimicrobial activity against SCCmec type III vancomycin-intermediate Staphylococcus aureus isolate xa07029 by broth microdilution method
Staphylococcus aureus [9] = assay: Antimicrobial activity against SCCmec type III vancomycin-intermediate Staphylococcus aureus isolate b3k2345 by broth microdilution method
Staphylococcus aureus [10] = assay: Antimicrobial activity against vancomycin-susceptible Staphylococcus aureus assessed as growth inhibition at 2 times MIC; assay type: functional; design: scale not given: the % may be the effect or the level left
Staphylococcus aureus [11] = assay: Antimicrobial activity against SCCmec type III vancomycin-intermediate Staphylococcus aureus isolate bd4768 by broth microdilution method
Staphylococcus aureus [12] = assay: Antimicrobial activity against SCCmec type III vancomycin-intermediate Staphylococcus aureus isolate gz06040 by broth microdilution method
Staphylococcus aureus [13] = assay: Antimicrobial activity against SCCmec type III vancomycin-intermediate Staphylococcus aureus isolate b2k3421 by broth microdilution method
Staphylococcus aureus [14] = assay: Antimicrobial activity against vancomycin-intermediate Staphylococcus aureus by broth microdilution method
Staphylococcus aureus [15] = assay: Antimicrobial activity against SCCmec type III vancomycin-intermediate Staphylococcus aureus isolate b5k3578 by broth microdilution method
Staphylococcus aureus [16] = assay: Antimicrobial activity against heterogeneous vancomycin-intermediate Staphylococcus aureus assessed as growth inhibition at MIC; assay type: functional; design: scale not given: the % may be the effect or the level left
Staphylococcus aureus [17] = assay: Antimicrobial activity against SCCmec type III vancomycin-intermediate Staphylococcus aureus isolate b6k1642 by broth microdilution method
Staphylococcus aureus [18] = assay: Antimicrobial activity against SCCmec type III vancomycin-intermediate Staphylococcus aureus isolate 5zjsau3 by broth microdilution method
Staphylococcus aureus [19] = assay: Antimicrobial activity against SCCmec type III vancomycin-intermediate Staphylococcus aureus isolate b5k3529 by broth microdilution method
Staphylococcus aureus [20] = assay: Antimicrobial activity against vancomycin-susceptible Staphylococcus aureus by broth microdilution method; assay type: functional; outline: as §1
Staphylococcus aureus [21] = assay: Antimicrobial activity against SCCmec type II vancomycin-intermediate Staphylococcus aureus isolate 4sy32 by broth microdilution method
Staphylococcus aureus [22] = assay: Antimicrobial activity against SCCmec type III vancomycin-intermediate Staphylococcus aureus isolate gz07030 by broth microdilution method
Staphylococcus aureus [23] = assay: Antimicrobial activity against SCCmec type II vancomycin-intermediate Staphylococcus aureus isolate sh06024 by broth microdilution method
Staphylococcus aureus [24] = assay: Antimicrobial activity against heterogeneous vancomycin-intermediate Staphylococcus aureus assessed as intermediate isolates by broth microdilution method; assay type: functional; outline: as §2
Staphylococcus aureus [25] = assay: Antimicrobial activity against SCCmec type III vancomycin-intermediate Staphylococcus aureus isolate 15b52 by broth microdilution method
Staphylococcus aureus [26] = assay: Antimicrobial activity against SCCmec type II vancomycin-intermediate Staphylococcus aureus isolate 07b63 by broth microdilution method
Staphylococcus aureus [27] = assay: Antimicrobial activity against SCCmec type III vancomycin-intermediate Staphylococcus aureus isolate b4k6307 by broth microdilution method
Staphylococcus aureus [28] = assay: Antimicrobial activity against heterogeneous vancomycin-intermediate Staphylococcus aureus assessed as growth inhibition at 0.125 times MIC; assay type: functional; design: scale not given: the % may be the effect or the level left
Staphylococcus aureus [29] = assay: Antimicrobial activity against heterogeneous vancomycin-susceptible Staphylococcus aureus assessed as susceptible isolates by broth microdilution method; assay type: functional; outline: as §2
Staphylococcus aureus [30] = assay: Antimicrobial activity against heterogeneous vancomycin-intermediate Staphylococcus aureus assessed as growth inhibition at 2 times MIC; assay type: functional; design: scale not given: the % may be the effect or the level left
Staphylococcus aureus [31] = assay: Antimicrobial activity against heterogeneous vancomycin-intermediate Staphylococcus aureus assessed as growth inhibition at 16 times MIC; assay type: functional; design: scale not given: the % may be the effect or the level left
Staphylococcus aureus [32] = assay: Antimicrobial activity against vancomycin-susceptible Staphylococcus aureus assessed as growth inhibition at 0.25 times MIC; assay type: functional; design: scale not given: the % may be the effect or the level left
Staphylococcus aureus [33] = assay: Antimicrobial activity against heterogeneous vancomycin-intermediate Staphylococcus aureus assessed as growth inhibition at 4 times MIC; assay type: functional; design: scale not given: the % may be the effect or the level left
Staphylococcus aureus [34] = assay: Antimicrobial activity against SCCmec type III vancomycin-intermediate Staphylococcus aureus isolate 11b091 by broth microdilution method
Staphylococcus aureus [35] = assay: Antimicrobial activity against heterogeneous vancomycin-intermediate Staphylococcus aureus assessed as growth inhibition at 0.25 times MIC; assay type: functional; design: scale not given: the % may be the effect or the level left
Staphylococcus aureus [36] = assay: Antimicrobial activity against SCCmec type III vancomycin-intermediate Staphylococcus aureus isolate zj07028 by broth microdilution method
Staphylococcus aureus [37] = assay: Antimicrobial activity against heterogeneous vancomycin-intermediate Staphylococcus aureus assessed as growth inhibition at 0.5 times MIC; assay type: functional; design: scale not given: the % may be the effect or the level left
Staphylococcus aureus [38] = assay: Antimicrobial activity against vancomycin-susceptible Staphylococcus aureus assessed as growth inhibition at 0.5 times MIC; assay type: functional; design: scale not given: the % may be the effect or the level left
Staphylococcus aureus [39] = assay: Antimicrobial activity against vancomycin-susceptible Staphylococcus aureus assessed as growth inhibition at 4 times MIC; assay type: functional; design: scale not given: the % may be the effect or the level left
Staphylococcus aureus [40] = assay: Antimicrobial activity against SCCmec type III vancomycin-intermediate Staphylococcus aureus isolate sh07043 by broth microdilution method; assay type: functional; outline: as §1
Staphylococcus aureus [41] = assay: Antimicrobial activity against vancomycin-susceptible Staphylococcus aureus assessed as growth inhibition at 0.125 times MIC; assay type: functional; design: scale not given: the % may be the effect or the level left
Staphylococcus aureus [42] = assay: Antimicrobial activity against SCCmec type II vancomycin-intermediate Staphylococcus aureus isolate 6zjsau7 by broth microdilution method
Staphylococcus aureus [43] = assay: Antimicrobial activity against SCCmec type II vancomycin-intermediate Staphylococcus aureus isolate 4sy39 by broth microdilution method
Staphylococcus aureus [44] = assay: Antimicrobial activity against SCCmec type III vancomycin-intermediate Staphylococcus aureus isolate b3k5923 by broth microdilution method
Staphylococcus aureus [45] = assay: Antimicrobial activity against heterogeneous vancomycin-intermediate Staphylococcus aureus assessed as susceptible isolates by broth microdilution method; assay type: functional; outline: as §2
Staphylococcus aureus [46] = assay: Antimicrobial activity against SCCmec type II vancomycin-intermediate Staphylococcus aureus isolate b2k4781 by broth microdilution method
Staphylococcus aureus [47] = assay: Antimicrobial activity against vancomycin-susceptible Staphylococcus aureus assessed as growth inhibition at MIC; assay type: functional; design: scale not given: the % may be the effect or the level left
Staphylococcus aureus [48] = assay: Antimicrobial activity against SCCmec type III vancomycin-intermediate Staphylococcus aureus isolate gs07022 by broth microdilution method

SMILES: CCCCCCCCCC(=O)N[C@@H](Cc1c[nH]c2ccccc12)C(=O)N[C@H](CC(N)=O)C(=O)N[C@@H](CC(=O)O)C(=O)N[C@@H]1C(=O)NCC(=O)N[C@@H](CCCN)C(=O)N[C@@H](CC(=O)O)C(=O)N[C@H](C)C(=O)N[C@@H](CC(=O)O)C(=O)NCC(=O)N[C@H](CO)C(=O)N[C@@H]([C@H](C)CC(=O)O)C(=O)N[C@@H](CC(=O)c2ccccc2N)C(=O)O[C@@H]1C
- MIC (Staphylococcus aureus [1]): 0.5 µg/mL (≈ 0.309 µM)
- Activity (Staphylococcus aureus [2]): 100%
- MIC (Staphylococcus aureus [3]): 1 µg/mL (≈ 0.617 µM)
- MIC (Staphylococcus aureus [4]): 1 µg/mL (≈ 0.617 µM)
- Activity (Staphylococcus aureus [5]): 0%
- MIC (Staphylococcus aureus [6]): 0.25 µg/mL (≈ 0.154 µM)
- MIC50 (Staphylococcus aureus [7]): 0.5 µg/mL (≈ 0.309 µM)
- MIC90 (Staphylococcus aureus [7]): 1 µg/mL (≈ 0.617 µM)
- MIC (Staphylococcus aureus [8]): 0.5 µg/mL (≈ 0.309 µM)
- MIC (Staphylococcus aureus [9]): 0.5 µg/mL (≈ 0.309 µM)
- Activity (Staphylococcus aureus [10]): 100%
- MIC (Staphylococcus aureus [11]): 0.5 µg/mL (≈ 0.309 µM)
- MIC (Staphylococcus aureus [12]): 0.5 µg/mL (≈ 0.309 µM)
- MIC (Staphylococcus aureus [13]): 0.5 µg/mL (≈ 0.309 µM)
- MIC (Staphylococcus aureus [14]): 0.5 µg/mL (≈ 0.309 µM)
- MIC (Staphylococcus aureus [15]): 0.5 µg/mL (≈ 0.309 µM)
- Activity (Staphylococcus aureus [16]): 100%
- MIC (Staphylococcus aureus [17]): 0.5 µg/mL (≈ 0.309 µM)
- MIC (Staphylococcus aureus [18]): 0.5 µg/mL (≈ 0.309 µM)
- MIC (Staphylococcus aureus [19]): 0.5 µg/mL (≈ 0.309 µM)
- MIC50 (Staphylococcus aureus [20]): 0.5 µg/mL (≈ 0.309 µM)
- MIC90 (Staphylococcus aureus [20]): 0.5 µg/mL (≈ 0.309 µM)
- MIC (Staphylococcus aureus [21]): 0.5 µg/mL (≈ 0.309 µM)
- MIC (Staphylococcus aureus [22]): 0.5 µg/mL (≈ 0.309 µM)
- MIC (Staphylococcus aureus [23]): 0.5 µg/mL (≈ 0.309 µM)
- Activity (Staphylococcus aureus [24]): 0%
- MIC (Staphylococcus aureus [25]): 0.5 µg/mL (≈ 0.309 µM)
- MIC (Staphylococcus aureus [26]): 0.5 µg/mL (≈ 0.309 µM)
- MIC (Staphylococcus aureus [27]): 0.25 µg/mL (≈ 0.154 µM)
- Activity (Staphylococcus aureus [28]): 0%
- Activity (Staphylococcus aureus [29]): 100%
- Activity (Staphylococcus aureus [30]): 100%
- Activity (Staphylococcus aureus [31]): 100%
- Activity (Staphylococcus aureus [32]): 10.7%
- Activity (Staphylococcus aureus [33]): 100%
- MIC (Staphylococcus aureus [34]): 0.5 µg/mL (≈ 0.309 µM)
- Activity (Staphylococcus aureus [35]): 14.8%
- MIC (Staphylococcus aureus [36]): 0.5 µg/mL (≈ 0.309 µM)
- Activity (Staphylococcus aureus [37]): 88.9%
- Activity (Staphylococcus aureus [38]): 95.1%
- Activity (Staphylococcus aureus [39]): 100%
- MIC (Staphylococcus aureus [40]): 1 µg/mL (≈ 0.617 µM)
- Activity (Staphylococcus aureus [41]): 0.58%
- MIC (Staphylococcus aureus [42]): 0.25 µg/mL (≈ 0.154 µM)
- MIC (Staphylococcus aureus [43]): 0.5 µg/mL (≈ 0.309 µM)
- MIC (Staphylococcus aureus [44]): 0.25 µg/mL (≈ 0.154 µM)
- Activity (Staphylococcus aureus [45]): 100%
- MIC (Staphylococcus aureus [46]): 0.5 µg/mL (≈ 0.309 µM)
- Activity (Staphylococcus aureus [47]): 100%
- MIC (Staphylococcus aureus [48]): 0.5 µg/mL (≈ 0.309 µM)
